According to ChEMBL document CHEMBL1128250, “Structure-activity studies of 2,3,4,4a,5,9b-hexahydroindeno[1,2-c]pyridines as antispermatogenic agents for male contraception” (1995):

Tests used:
Mus musculus [1] = assay: Tested for its effect on spermatogenic index 3 days after single oral dose (90 mg/kg) in mice; format: functional
How it was run: (§1)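 CD-1 outbred Swiss albino male mice, 5 per dose, single gavage on day 0 at 10 mL/kg. Vehicle was 0.15 M acetate buffer pH 5, ethanol/Tween-20/water (3:7:90), or 1% Tween-20 in water. CO2 euthanasia 72 h later. Testes weighed and histologically scored (spermatogenic index 0–6). Values are % reduction versus the assay's vehicle control. Positive control was 30 mg/kg of the parent compound. Significance by Dunnett's one-tailed t-test, p < 0.05.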

Mus musculus [2] = assay: Tested for its effect on mouse testes weight 3 days after single oral dose (10 mg/kg); format: functional, Testis; how it was run: as §1
Mus musculus [3] = assay: Tested for its effect on mouse testes weight 3 days after single oral dose (3 mg/kg); format: functional, Testis; how it was run: as §1
Mus musculus [4] = assay: Tested for its effect on mouse testes weight 3 days after single oral dose (90 mg/kg); format: functional, Testis; how it was run: as §1
Mus musculus [5] = assay: Tested for its effect on spermatogenic index 3 days after single oral dose (10 mg/kg) in mice; format: functional; how it was run: as §1
Mus musculus [6] = assay: Tested for its effect on spermatogenic index 3 days after single oral dose (3 mg/kg) in mice; format: functional; how it was run: as §1
Mus musculus [7] = assay: Tested for its effect on mouse testes weight 3 days after single oral dose (30 mg/kg); format: functional, Testis; how it was run: as §1
Mus musculus [8] = assay: Tested for its effect on spermatogenic index 3 days after single oral dose (30 mg/kg) in mice; format: functional; how it was run: as §1
Mus musculus [9] = assay: tested for its effect on spermatogenic index 3 days after single oral dose (30 mg/kg); format: functional
How it was run: (§2)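 Male CD-1 (ICR)BR outbred Swiss albino mice, 5/dose, single oral gavage dose (10 mL/kg) on day 0 in acetate buffer pH 5 or Tween-20-based vehicle; killed 72 h later. Testis cross-sections scored histologically on a 0–6 spermatogenic index (Sertoli only to >100 late spermatids/tubule). Reported as % reduction versus vehicle control; Dunnett's one-tailed t-test.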

Mus musculus [10] = assay: tested for its effect on spermatogenic index 3 days after single oral dose (90 mg/kg); format: functional; how it was run: as §2
Mus musculus [11] = assay: tested for its effect on testes weight 3 days after single oral dose (90 mg/kg); format: functional, Testis
How it was run: (§3)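 Male CD-1 (ICR)BR outbred Swiss albino mice, 5/dose, given one oral gavage dose (10 mL/kg) on day 0 in 0.15 M acetate buffer pH 5, ethanol/Tween-20/water (3:7:90), or 1% Tween-20 in water; vehicle and positive-control groups in each assay. Killed by CO2 72 h later; testes weighed. Expressed as % reduction versus vehicle control; Dunnett's one-tailed t-test.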

Mus musculus [12] = assay: Tested for its effect on testes weight 3 days after single oral dose (10 mg/kg); format: functional, Testis; how it was run: as §1
Mus musculus [13] = assay: Tested for its effect on spermatogenic index 3 days after single oral dose (10 mg/kg),; format: functional; how it was run: as §1
Mus musculus [14] = assay: tested for its effect on testes weight 3 days after single oral dose (30 mg/kg); format: functional, Testis; how it was run: as §3

CCN1CC[C@H]2[C@H](c3ccc(OC)cc3)c3cc(C)ccc3[C@H]2C1.Cl
Reduction (Mus musculus [1]): -5% | Reduction (Mus musculus [2]): -17% | Reduction (Mus musculus [3]): -7% | Reduction (Mus musculus [4]): 5% | Reduction (Mus musculus [5]): -6% | Reduction (Mus musculus [6]): 2%

Cc1ccc([C@H]2c3cc(C)ccc3[C@H]3CN(C)CC[C@@H]23)cc1.Cl
Reduction (Mus musculus [7]): 12% | Reduction (Mus musculus [8]): 7%

CCN1CC[C@H]2[C@H](c3ccc(C)cc3C)c3cc(C)ccc3[C@H]2C1.Cl
Reduction (Mus musculus [9]): 3% | Reduction (Mus musculus [10]): 30% | Reduction (Mus musculus [11]): 11% | Reduction (Mus musculus [12]): 1% | Reduction (Mus musculus [13]): 0% | Reduction (Mus musculus [14]): 6%
